How the values were obtained:
[1] = molecular target: T1, Metabotropic glutamate receptor 5 (Rattus norvegicus, UniProt P31424); assay: Displacement of [3H]-M-MPEP from mGluR5 in rat cerebrocortical membranes; format: cell membranes, Membrane
Outline: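 Displacement run in duplicate or triplicate, with curves of at least six concentrations. IC50 was converted to Ki by Cheng-Prusoff, using Kd from a Scatchard plot.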

[2] = molecular target: T1, Metabotropic glutamate receptor 5; assay: Allosteric modulation of mGluR5 in E17 rat neuronal cultures assessed as inhibition of (S)-3,5-dihydroxyphenylglycine-induced calcium level; format: functional
Outline: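 Primary neocortical cultures from E17 rat embryos, grown at least 5 days, then loaded with the Ca2+ dye fluo-4/AM. Baseline and agonist-evoked fluorescence signals were recorded on a plate reader fluorometer.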

[3] = molecular target: Metabotropic glutamate receptor 5 (Homo sapiens, UniProt P41594); assay: Binding affinity to human mGluR5
Sequence of Metabotropic glutamate receptor 5 (Homo sapiens, UniProt P41594) (P41594 whole entry): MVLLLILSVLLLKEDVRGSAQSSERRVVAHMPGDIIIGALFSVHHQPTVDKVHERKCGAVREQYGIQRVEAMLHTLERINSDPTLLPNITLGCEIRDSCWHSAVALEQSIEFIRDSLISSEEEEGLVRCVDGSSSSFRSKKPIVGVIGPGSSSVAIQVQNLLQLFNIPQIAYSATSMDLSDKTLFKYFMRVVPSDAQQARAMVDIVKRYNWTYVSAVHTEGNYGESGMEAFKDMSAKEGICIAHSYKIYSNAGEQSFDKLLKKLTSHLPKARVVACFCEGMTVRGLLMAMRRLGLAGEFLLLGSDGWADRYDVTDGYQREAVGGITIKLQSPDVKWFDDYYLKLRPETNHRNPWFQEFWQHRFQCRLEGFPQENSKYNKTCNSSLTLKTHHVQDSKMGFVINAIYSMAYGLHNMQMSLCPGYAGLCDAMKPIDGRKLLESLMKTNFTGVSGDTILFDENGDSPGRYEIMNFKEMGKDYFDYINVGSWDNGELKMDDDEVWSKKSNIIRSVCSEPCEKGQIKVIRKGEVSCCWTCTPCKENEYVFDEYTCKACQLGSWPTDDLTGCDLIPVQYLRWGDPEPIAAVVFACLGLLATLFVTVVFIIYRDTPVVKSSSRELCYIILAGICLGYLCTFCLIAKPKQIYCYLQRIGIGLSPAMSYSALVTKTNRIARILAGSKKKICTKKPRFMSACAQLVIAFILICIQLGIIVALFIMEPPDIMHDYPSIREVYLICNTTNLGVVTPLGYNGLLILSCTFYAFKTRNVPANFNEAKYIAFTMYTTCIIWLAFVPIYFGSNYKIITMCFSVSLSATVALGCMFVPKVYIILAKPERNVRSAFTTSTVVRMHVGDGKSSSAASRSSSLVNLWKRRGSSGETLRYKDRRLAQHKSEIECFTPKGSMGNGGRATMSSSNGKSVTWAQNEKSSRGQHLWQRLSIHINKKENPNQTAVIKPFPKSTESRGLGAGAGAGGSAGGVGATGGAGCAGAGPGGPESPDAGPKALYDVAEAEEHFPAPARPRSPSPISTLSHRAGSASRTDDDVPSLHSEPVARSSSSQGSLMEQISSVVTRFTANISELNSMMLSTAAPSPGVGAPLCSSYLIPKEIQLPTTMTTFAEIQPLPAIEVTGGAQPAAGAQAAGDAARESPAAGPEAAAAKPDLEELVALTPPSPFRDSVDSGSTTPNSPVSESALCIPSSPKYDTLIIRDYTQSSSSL
Outline: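 Run in duplicate or triplicate, with concentration-displacement curves of at least six concentrations giving IC50. Ki derived by Cheng-Prusoff, using the radioligand Kd determined from a Scatchard plot.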

T1 sequence (P31424 whole entry): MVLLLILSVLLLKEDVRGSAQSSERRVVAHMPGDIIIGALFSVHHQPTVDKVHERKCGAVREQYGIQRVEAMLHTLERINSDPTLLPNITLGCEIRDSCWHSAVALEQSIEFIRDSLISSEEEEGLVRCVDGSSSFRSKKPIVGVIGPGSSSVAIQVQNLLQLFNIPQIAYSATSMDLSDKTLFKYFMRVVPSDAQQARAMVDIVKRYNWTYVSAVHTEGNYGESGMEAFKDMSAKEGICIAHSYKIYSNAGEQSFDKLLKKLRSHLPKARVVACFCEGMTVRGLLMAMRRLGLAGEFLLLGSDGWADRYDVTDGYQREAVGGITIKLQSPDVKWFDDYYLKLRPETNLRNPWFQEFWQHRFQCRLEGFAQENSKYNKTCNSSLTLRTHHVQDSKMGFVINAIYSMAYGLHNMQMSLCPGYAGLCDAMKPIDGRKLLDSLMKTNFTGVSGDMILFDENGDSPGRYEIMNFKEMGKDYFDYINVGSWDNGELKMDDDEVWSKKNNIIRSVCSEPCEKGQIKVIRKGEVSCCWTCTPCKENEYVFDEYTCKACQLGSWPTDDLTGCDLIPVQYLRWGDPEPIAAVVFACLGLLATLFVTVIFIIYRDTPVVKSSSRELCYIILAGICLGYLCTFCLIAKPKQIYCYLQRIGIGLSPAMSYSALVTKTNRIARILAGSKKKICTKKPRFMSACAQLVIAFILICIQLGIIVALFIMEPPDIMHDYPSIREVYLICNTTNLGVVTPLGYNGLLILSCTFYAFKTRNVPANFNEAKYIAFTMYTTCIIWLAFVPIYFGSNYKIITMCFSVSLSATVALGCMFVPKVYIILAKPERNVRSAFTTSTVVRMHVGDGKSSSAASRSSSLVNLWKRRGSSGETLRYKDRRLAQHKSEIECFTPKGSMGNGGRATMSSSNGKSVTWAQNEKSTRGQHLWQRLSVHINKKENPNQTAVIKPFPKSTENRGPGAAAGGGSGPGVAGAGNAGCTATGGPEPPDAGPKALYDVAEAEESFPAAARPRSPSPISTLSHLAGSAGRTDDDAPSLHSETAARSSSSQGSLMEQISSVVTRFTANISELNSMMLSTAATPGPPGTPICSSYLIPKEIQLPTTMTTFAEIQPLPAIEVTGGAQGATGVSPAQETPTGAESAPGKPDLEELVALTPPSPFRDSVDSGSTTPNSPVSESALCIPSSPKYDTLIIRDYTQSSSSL

Row | Structure (SMILES) | Ki [1] [nM] | IC50 [2] [nM] | Ki [3] [nM]
1 | COc1cccc(-c2noc(C3CCCCN3C(=O)C3CCC3)n2)c1 (racemic) | 182 | 501 | –
2 | O=C(c1ccco1)N1CSCC1c1nc(-c2cccc(Cl)c2)no1 (racemic) | 195 | 1050 | –
3 | O=C(c1ccco1)N1CCCCC1c1nnn(-c2cccc(Cl)c2)n1 (racemic) | 126 | – | –
4 | N#Cc1cccc(-c2noc(C3CCCCN3C(=O)c3cccs3)n2)c1 (racemic) | 200 | 1740 | –
5 | Cc1ccc(C(=O)N2CCCC2c2nnn(-c3cccc(Cl)c3)n2)s1 (racemic) | 89.1 | 251 | –
6 | Cc1cccc(-n2nnc(C3CCCCN3C(=O)C3CCCC3)n2)c1 (racemic) | 102 | – | –
7 | CC(C)C(=O)N1CCCCC1c1nnn(-c2cccc(Cl)c2)n1 (racemic) | 138 | – | –
8 | Cc1ccc(C(=O)N2CCCC2c2nnn(-c3cccc(Cl)c3)n2)o1 (racemic) | 105 | – | –
9 | Cc1ccc(C(=O)N2CSCC2c2nc(-c3cccc(Cl)c3)no2)s1 (racemic) | 83.2 | 759 | –
10 | O=C(c1cccs1)N1CCCC(c2nnn(-c3cccc(Cl)c3)n2)C1 (racemic) | 316 | – | –
11 | O=C(c1ccc(Br)o1)N1CCCCC1c1nnn(-c2cccc(F)c2)n1 (racemic) | 457 | – | –
12 | N#Cc1cccc(-n2nnc(C3CCCCN3C(=O)C3CCC3)n2)c1 (racemic) | 229 | – | –
13 | O=C(C1CCCC1)N1CCCCC1c1nnn(-c2cccc(Cl)c2)n1 (racemic) | 87.1 | 295 | –
14 | O=C(C1CCC1)N1CCCC[C@H]1c1nnn(-c2cccc(Cl)c2)n1 | 741 | – | –
15 | Cc1cccc(-c2noc(C3CCCN3C(=O)c3ccc(C)s3)n2)c1 (racemic) | 145 | 1000 | –
16 | Cc1cccc(-n2nnc(C3CCCCN3C(=O)C3CCC3)n2)c1 (racemic) | 72.4 | 224 | –
17 | COCC(=O)N1CCCC1c1nc(-c2cccc(C)c2)no1 (racemic) | 186 | 30200 | –
18 | Cc1ccc(C(=O)N2CCCC2c2nc(-c3cccc(Cl)c3)no2)s1 (racemic) | 123 | 6610 | –
19 | Cc1cccc(-c2noc(C3CCCCN3C(=O)C3CCC3)n2)c1 (racemic) | 126 | 490 | –
20 | O=C(C1CCC1)N1CCCC[C@@H]1c1nnn(-c2cccc(Cl)c2)n1 | 57.5 | – | –
21 | CN1CC(=O)N=C1NC(=O)Nc1cccc(Cl)c1 [FENOBAM ANHYDROUS] | – | – | 6.76
22 | O=C(c1cccs1)N1CCCC1c1nc(-c2cccc(Cl)c2)no1 (racemic) | 195 | 30200 | –
23 | O=C(C1CCC1)N1CCCCC1c1nnn(-c2cccc(Cl)c2)n1 (racemic) | 77.6 | 339 | –
